Bioassay records from PubChem.
Only a selection was taken, and hits are over-represented in it overall.
Fibroblast inh = blocks proliferation of human lung fibroblasts; LL 47 human lung fibroblast viability, ATP luminescence; hits give low values; viability, % at 10 µM; 85,000 compounds, 1.1% hits; AID 719;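 active means viability at or below 50% in the single dose screen; inactive means viability above 50%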;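 further: compound exposure lasted 72 h before the ATP readout; 100% = median luminescence of untreated cell-only wells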
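test system = LL 47 human lung fibroblasts | amount = 1,150 fibroblasts seeded per well | medium = 15% FBS in IMEM | times = overnight cell rest, 72 h compound treatment at 37 °C | measured by = CellTiter-Glo luminescence measuring cellular ATP | read-out = viability percentage against median untreated-cell control | benchmarks = cell-only wells, no compound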
bCat KO growth = beta-catenin-lacking colon tumor cell growth suppression; HCT116 beta-catenin knockout viability, CellTiter-Glo, 60 h; hits give low values; viability, % at 10 µM; 140,000 compounds, 1.5% hits; AID 818;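 active means viability at or under a set limit, the compound median less 4 SD, cut at about 6% in these data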;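 further: 0% = Hyamine 1622 control at 20 µM and 100% = untreated cell control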
HCT116 PTEN-null = suppresses growth of cells with PTEN deletion. HCT116 PTEN-null viability, CellTiter-Glo, 60 h; hits give low values. AID 827. viability, % at 10 µM. 140,000 compounds, 1.2% hits;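 active means viability at or below a set limit, 4 SD under the median of all tested compounds, cut at about 3.7% in these data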;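 further: PTEN knockout HCT116 line with beta catenin targeted HCT116 as companion control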
H69AR growth 86K = blocks growth of human H69AR lung tumor cells; AID 598; 85,000 compounds, 6% hits; H69AR lung tumor viability, ATP luminescence, 72 h; hits give low values; viability, % at 10 µM;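 active means viability at or below 40%; inactive means viability above 40%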;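 further: multidrug resistant small cell line overexpressing MRP-1 efflux transporter; 100% = mean luminescence of untreated control wells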
HUVEC prolif 384 = blocks proliferation of human endothelial cells; HUVEC proliferation, CellTiter-Glo luminescence, 72 h; hits give low values; viability, % at 10 µM (by protocol); 86,000 compounds, 1.1% hits; AID 648;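 active means viability at or below 30%; inactive means viability above 30%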;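 further: 100% = median luminescence of DMSO-only cell control wells on each plate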
* hit, by the source's call.

`Cc1ccc2[nH]c3c(c2c1)CN(C(=O)CN1c2ccc(F)cc2CCC1C)CC3` (stereo not drawn) gave Fibroblast inh 95, bCat KO growth 12, HCT116 PTEN-null 15, H69AR growth 86K 11* and HUVEC prolif 384 63.
CC1=C(C(=O)OCc2ccc3c(c2)OCO3)C(c2ccccc2)NC(=O)N1 (stereo not drawn) was read as Fibroblast inh 82, bCat KO growth 24, HCT116 PTEN-null 23, H69AR growth 86K 23* and HUVEC prolif 384 26*.
Screening Cc1ccc(C2CC(c3cccs3)=NN2S(=O)(=O)c2ccc(C)cc2)cc1 (stereo not drawn) returned bCat KO growth 81 and HCT116 PTEN-null 80.
`CC(C)C(=O)NC(NC(=O)C(C)C)c1ccc([N+](=O)[O-])cc1` gave bCat KO growth 96 and HCT116 PTEN-null 95.
COc1ccccc1C1CC(c2c(-c3ccccc3)c3cc(Cl)ccc3[nH]c2=O)=NN1S(C)(=O)=O (stereo not drawn) was read as Fibroblast inh 94, bCat KO growth 2.0*, HCT116 PTEN-null 1.9*, H69AR growth 86K 8.3* and HUVEC prolif 384 26*.
Screening CC(C)C(=O)NC(c1ccccc1)c1cc([N+](=O)[O-])c2cccnc2c1O (stereo not drawn) returned bCat KO growth 4.1* and HCT116 PTEN-null 7.
COc1ccccc1NC(=O)N(Cc1ccco1)Cc1cc2ccc(C)c(C)c2[nH]c1=O was read as Fibroblast inh 55, bCat KO growth 17, HCT116 PTEN-null 24, H69AR growth 86K 17* and HUVEC prolif 384 59.
`CCC(=O)Nc1cccc(C(=O)c2ccccc2)c1` gave Fibroblast inh 91, bCat KO growth 96, HCT116 PTEN-null 96, H69AR growth 86K 98 and HUVEC prolif 384 95.
Screening Cc1cc2nc(SCC(=O)Nc3nonc3C)c3c(c2cc1C)CCCC3 returned Fibroblast inh 74, bCat KO growth 98, HCT116 PTEN-null 103, H69AR growth 86K 44 and HUVEC prolif 384 60.
For CCOC(=O)c1[nH]c(C)c(C(=O)Nc2ccc(F)cc2)c1C the results were Fibroblast inh 99, bCat KO growth 99, HCT116 PTEN-null 102, H69AR growth 86K 84 and HUVEC prolif 384 100.
CC(C)Nc1nc(NC(C)C)nc(N(C#N)CCOc2ccc(Cl)cc2Cl)n1 was read as Fibroblast inh 84, bCat KO growth 65, HCT116 PTEN-null 60, H69AR growth 86K 28* and HUVEC prolif 384 87.
For COc1cccc(-c2nnc(SCC3CNC(=O)O3)n2-c2ccc(Cl)cc2)c1 (stereo not drawn) the results were bCat KO growth 96 and HCT116 PTEN-null 91.
`CC1(C)Nc2ccc(O)cc2-c2c1ssc2=S` gave Fibroblast inh 88, bCat KO growth 80, HCT116 PTEN-null 78, H69AR growth 86K 68 and HUVEC prolif 384 27*.
`Cc1ccc(NC(=S)N(C)Cc2cn(C)c3ccccc23)cc1` gave bCat KO growth 81 and HCT116 PTEN-null 78.
`CCCC(=O)N1c2ccccc2C(=C2SC(C(=O)OC)=C(C(=O)OC)S2)C(=S)C1(C)C` gave Fibroblast inh 86, bCat KO growth 70, HCT116 PTEN-null 64, H69AR growth 86K 24* and HUVEC prolif 384 69.
Screening Cn1cc([N+](=O)[O-])c(C(=O)N/N=C/c2ccc([N+](=O)[O-])cc2)n1 returned bCat KO growth 89 and HCT116 PTEN-null 93.
`Cc1ccc2c(c1)cc(CN(Cc1ccc3c(c1)OCO3)S(=O)(=O)c1ccccc1)c1nnnn12` gave Fibroblast inh 56, bCat KO growth 81, HCT116 PTEN-null 99, H69AR growth 86K 31* and HUVEC prolif 384 95.
Screening COc1cc(Cl)c(C)cc1NC(=O)COC(=O)/C=C/c1c(C)nn(C2CCS(=O)(=O)C2)c1Cl (stereo not drawn) returned Fibroblast inh 65, bCat KO growth 86, HCT116 PTEN-null 82, H69AR growth 86K 33* and HUVEC prolif 384 56.
Cc1ccc(Cn2ncc3c(N4CCN(c5ccc(C)cc5)CC4)ncnc32)cc1 was read as Fibroblast inh 92, bCat KO growth 62, HCT116 PTEN-null 70, H69AR growth 86K 93 and HUVEC prolif 384 104.
For CC(C)(C)N1CC(c2nc3ccccc3n2Cc2ccccc2)CC1=O (stereo not drawn) the results were Fibroblast inh 83, bCat KO growth 88, HCT116 PTEN-null 86, H69AR growth 86K 38* and HUVEC prolif 384 96.
Screening COc1ccc(Cn2c(C)c(C)c(C#N)c2NC(=O)Nc2ccc(Cl)cc2)cc1 returned Fibroblast inh 74, bCat KO growth 97, HCT116 PTEN-null 100, H69AR growth 86K 35* and HUVEC prolif 384 63.
CC(C)OC(=O)c1ccc(NC(=O)Cn2c(-c3nonc3N)nc3ccccc32)cc1 was read as Fibroblast inh 92, bCat KO growth 73, HCT116 PTEN-null 71, H69AR growth 86K 55 and HUVEC prolif 384 61.
CC1=CC(C)(C)Nc2ccc(OC(=O)C(C)N3C(=O)c4ccccc4C3=O)cc21 (stereo not drawn) was read as bCat KO growth 2.0* and HCT116 PTEN-null 1.3*.
CCOc1ccc2cc(/C=C/C(=O)c3ccco3)c(Cl)nc2c1 was read as Fibroblast inh 97, bCat KO growth 8, HCT116 PTEN-null 7, H69AR growth 86K 2.4* and HUVEC prolif 384 76.
Screening O=C(CSc1nnc(-c2cccs2)n1Cc1ccco1)Nc1ccc2c(c1)OCO2 returned Fibroblast inh 102, bCat KO growth 98, HCT116 PTEN-null 95, H69AR growth 86K 108 and HUVEC prolif 384 94.
CCNc1ccc(C(=O)OCC(=O)N(Cc2ccccc2)C(C)(C)C)cc1[N+](=O)[O-] was read as bCat KO growth 83 and HCT116 PTEN-null 83.
COC(=O)/C=C/c1ccc(OC(=O)OC)c(OC(=O)OC)c1 was read as bCat KO growth 86 and HCT116 PTEN-null 94.
`CCc1ccc(NC(=O)c2cccnc2)cc1` gave Fibroblast inh 94, bCat KO growth 91, HCT116 PTEN-null 100, H69AR growth 86K 81 and HUVEC prolif 384 98.
Screening CCCCNC(=O)c1onc(CSc2ccc(C(C)C)cc2)c1C(=O)O returned bCat KO growth 95 and HCT116 PTEN-null 102.
For O=C(/C=C/c1cccc([N+](=O)[O-])c1)c1cccs1 the results were bCat KO growth 2.2* and HCT116 PTEN-null 1.5*.
CC1(C)C(C=C(Cl)Cl)C1C(=O)Nc1ccc([N+](=O)[O-])cc1 (stereo not drawn) was read as bCat KO growth 3.9* and HCT116 PTEN-null 2.4*.
CCN(CC)S(=O)(=O)c1cccc(-c2nnc(SCc3nc4ccccc4s3)o2)c1 was read as Fibroblast inh 81, bCat KO growth 42, HCT116 PTEN-null 53, H69AR growth 86K 35* and HUVEC prolif 384 87.
`COc1ccc(NC(=O)/C(C#N)=C\c2cc(C)n(-c3ccc(Oc4ccc([N+](=O)[O-])cn4)cc3)c2C)cc1` gave Fibroblast inh 63, bCat KO growth 54, HCT116 PTEN-null 43, H69AR growth 86K 33* and HUVEC prolif 384 68.
For COc1ccc(-c2c3c(nc4sc(C(=O)Nc5ccccc5)c(N)c24)CCC3)cc1 the results were Fibroblast inh 80, H69AR growth 86K 30* and HUVEC prolif 384 43.
O=C(Nc1c(Cl)cc(Cl)cc1C(=O)NCCN1CCOCC1)c1ccc(Cl)cc1Cl was read as Fibroblast inh 99, bCat KO growth 94, HCT116 PTEN-null 91, H69AR growth 86K 64 and HUVEC prolif 384 87.
